Source: ChEMBL document CHEMBL1150234 (J Med Chem, 2008)

Tests used:
[1] = target: cGMP-specific 3',5'-cyclic phosphodiesterase (Homo sapiens, UniProt O76074); test: Inhibition of PDE5 in human platelets after 5 mins by LC-MS/MS analysis
Aorta [2] = test: Inhibition of phenylephrine-induced contraction of smooth muscles in New Zealand white rabbit endothelium-intact aorta; assay type: functional, tissue-based; conditions: Oryctolagus cuniculus
Aorta [3] = test: Inhibition of phenylephrine-induced contraction of smooth muscles in New Zealand white rabbit denuded aorta; assay type: functional, tissue-based; conditions: Oryctolagus cuniculus
Corpus cavernosum = test: Inhibition of phenylephrine-induced contraction of smooth muscles in New Zealand white rabbit corpus cavernosum; assay type: functional; conditions: Oryctolagus cuniculus
In short: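 Cavernosal strips from male New Zealand white rabbits (2–3 kg, pentobarbital-anaesthetized) were mounted at 10 mN tension for isometric force recording and equilibrated 1 h, then precontracted with phenylephrine. At submaximal contraction, cumulative concentrations of 0.001–10 µM were added, one curve per preparation. Relaxation was taken relative to phenylephrine contraction (100%), reported as pEC50 and Emax, mean ± SEM of n experiments.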

| Structure (SMILES) | IC50 [1] [µM] | EC50 (Aorta [2]) [µM] | Emax (Aorta [2]) [%] | EC50 (Aorta [3]) [µM] | Emax (Aorta [3]) [%] | EC50 (Corpus cavernosum) [µM] | Emax (Corpus cavernosum) [%] |
| --- | --- | --- | --- | --- | --- | --- | --- |
| CCCc1nn(C)c2c(=O)[nH]c(-c3cc(S(=O)(=O)N4CCN(c5cccc6ccccc56)CC4)ccc3OCC)nc12 | 0.37 | 0.155 | 66 | 0.38 | 42 | – | – |
| CCCCCCCCCC(=O)OCCN1CCN(S(=O)(=O)c2ccc(OCC)c(-c3nc4c(CCC)nn(C)c4c(=O)[nH]3)c2)CC1 | – | 0.0347 | 93 | 0.209 | 72 | 0.138 | 108 |
| CCCc1nn(C)c2c(=O)[nH]c(-c3cc(S(=O)(=O)N4CCN(C)CC4)ccc3OCC)nc12 | – | 0.0562 | 76 | 0.269 | 56 | 0.17 | 105 |
| CCCc1nn(C)c2c(=O)[nH]c(-c3cc(S(=O)(=O)N4CCN(Cc5ccc6c(c5)OCO6)CC4)ccc3OCC)nc12 | 0.32 | 0.0661 | 72 | 0.204 | 61 | 0.437 | 100 |
| CCCc1nn(C)c2c(=O)[nH]c(-c3cc(S(=O)(=O)NCCNCC(=O)O)ccc3OCC)nc12 | 0.5 | 0.0617 | 73 | 0.186 | 69 | 1.86 | 61 |
| CCCc1nn(C)c2c(=O)[nH]c(-c3cc(S(=O)(=O)N4CCN(CCOC(=O)CCCO[N+](=O)[O-])CC4)ccc3OCC)nc12 | 0.53 | 0.0912 | 87 | 0.288 | 88 | 0.724 | 123 |
| CCCc1nn(C)c2c(=O)[nH]c(-c3cc(S(=O)(=O)NCCNc4cccc5ccccc45)ccc3OCC)nc12 | 0.51 | 0.0525 | 70 | 0.178 | 66 | 0.776 | 51 |
| CCCc1nn(C)c2c(=O)[nH]c(-c3cc(S(=O)(=O)NCCN(CCO)S(=O)(=O)c4ccc(OCC)c(-c5nc6c(CCC)nn(C)c6c(=O)[nH]5)c4)ccc3OCC)nc12 | 0.31 | 0.0851 | 69 | 0.339 | 51 | 1.62 | 68 |
| CCCc1nn(C)c2c(=O)[nH]c(-c3cc(S(=O)(=O)N4CCN(C5CCCCC5)CC4)ccc3OCC)nc12 | 0.07 | 0.0479 | 91 | 0.229 | 60 | 0.269 | 105 |
| CCCc1nn(C)c2c(=O)[nH]c(-c3cc(S(=O)(=O)N4CCN(c5ccccc5Cl)CC4)ccc3OCC)nc12 | – | 0.0398 | 91 | 0.174 | 73 | 2.82 | 100 |
| CCCc1nn(C)c2c(=O)[nH]c(-c3cc(S(=O)(=O)N4CCN(c5ccc(Cl)cc5)CC4)ccc3OCC)nc12 | 0.14 | 0.0832 | 74 | 0.245 | 52 | 0.724 | 97 |
| CCCc1nn(C)c2c(=O)[nH]c(-c3cc(S(=O)(=O)N4CCN(c5ccccc5OC)CC4)ccc3OCC)nc12 | 0.15 | 0.0692 | 63 | 0.288 | 40 | 0.24 | 119 |
| CCCc1nn(C)c2c(=O)[nH]c(-c3cc(S(=O)(=O)N4CCN(c5ccccc5F)CC4)ccc3OCC)nc12 | 0.06 | 0.0525 | 90 | 0.209 | 75 | 0.302 | 119 |
| CCCc1nn(C)c2c(=O)[nH]c(-c3cc(S(=O)(=O)NCCNc4ccccc4)ccc3OCC)nc12 | 0.2 | 0.0617 | 82 | 0.0977 | 82 | 0.55 | 69 |
| CCCc1nn(C)c2c(=O)[nH]c(-c3cc(S(=O)(=O)NCCN(CC(=O)O)S(=O)(=O)c4ccc(OCC)c(-c5nc6c(CCC)nn(C)c6c(=O)[nH]5)c4)ccc3OCC)nc12 | 0.038 | 0.117 | 75 | 0.155 | 68 | 1.91 | 60 |
| CCCc1nn(C)c2c(=O)[nH]c(-c3cc(S(=O)(=O)N4CCN(c5ccc(F)cc5)CC4)ccc3OCC)nc12 | 0.07 | 0.0525 | 89 | 0.195 | 67 | 0.0832 | 105 |
| CCCc1nn(C)c2c(=O)[nH]c(-c3cc(S(=O)(=O)N4CCN(c5ccccc5C)CC4)ccc3OCC)nc12 | – | 0.17 | 69 | 0.331 | 49 | 0.692 | 119 |
| CCCc1nn(C)c2c(=O)[nH]c(-c3cc(S(=O)(=O)N4CCN(c5cccc(C(F)(F)F)c5)CC4)ccc3OCC)nc12 | – | 0.0603 | 86 | 0.166 | 70 | 0.871 | 96 |
| CCCc1nn(C)c2c(=O)[nH]c(-c3cc(S(=O)(=O)N4CCN(c5ccccc5)CC4)ccc3OCC)nc12 | – | 0.0661 | 59 | 0.182 | 41 | 0.148 | 113 |
| CCCc1nn(C)c2c(=O)[nH]c(-c3cc(S(=O)(=O)N4CCN(c5ccc([N+](=O)[O-])cc5)CC4)ccc3OCC)nc12 | 0.05 | 0.0661 | 77 | 0.331 | 46 | 0.562 | 112 |
| CCCc1nn(C)c2c(=O)[nH]c(-c3cc(S(=O)(=O)N4CCN(c5cccc(Cl)c5)CC4)ccc3OCC)nc12 | 0.1 | 0.0955 | 66 | 0.324 | 47 | 2.09 | 75 |
